Here are results for 16 compounds from ChEMBL document CHEMBL1122910, “Syntheses and evaluation as antifolates of MTX analogues derived from 2, omega-diaminoalkanoic acids” (J Med Chem, 1985).

Assay [1] deals with T1, Dihydrofolate reductase (Mus musculus, UniProt P00375).
T1 sequence (P00375 whole entry): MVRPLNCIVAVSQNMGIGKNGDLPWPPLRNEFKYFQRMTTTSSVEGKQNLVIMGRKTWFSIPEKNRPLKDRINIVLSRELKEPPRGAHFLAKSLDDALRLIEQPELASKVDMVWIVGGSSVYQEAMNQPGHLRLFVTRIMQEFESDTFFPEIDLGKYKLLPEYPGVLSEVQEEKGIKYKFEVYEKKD
In words: In vitro inhibitory activity against Dihydrofolate reductase in L1210 cell in mice. The format is cell-based.

For assay [2], the system named is L1210. Briefly: Antitumor activity L1210 cell line as cell membrane transport activity. The format is functional, cell-based. The settings on record: Mus musculus.
The test system of assay [3] is L1210. Briefly: Antitumor activity against L1210 cell line as cell membrane transport activity. The format is functional, Mus musculus.
Assay [4] has as its system L1210. Briefly: Inhibition of L1210 cell growth in mice. The format is functional, cell-based. To be noted: Mus musculus.
Assay [5] concerns Ehrlich. In words: In vitro antitumor activity against Erlich cell line,. The format is functional, Mus musculus.
Assay [6] relates to L1210. In words: (§1) In vitro antitumor activity against L1210 cell line. The format is functional, Mus musculus.
In assay [7] the test system is L1210. Briefly: In vivo antitumor activity as increase in life span in mice with L1210 10E6 tumor cell implanted intraperitoneally; optimal dose is 12 mg/kg. The format is functional. To be noted: Mus musculus, L1210, ip, route intraperitoneal.
Assay [8] deals with Mus musculus. In words: Antitumor activity in mice with L1210 Leukemia and percentage increase in life span was reported for 5 mice x 12 experiments at a dose of 15 mg/Kg.
The species named for assay [9] is Mus musculus. In words: Antitumor activity against L1210 cell […]. The format is functional.
The subject of assay [10] is Mus musculus. In words: Antitumor activity in mice with L1210 Leukemia and weight at termination of the therapy was reported for 5 mice x 12 experiments at a dose of 15 mg/kg. The format is functional.
The test system of assay [11] is CCRF S-180. Briefly: In vitro antitumor activity against S180 cell line. The format is functional, Mus musculus.
Assay [12] relates to Epithelial cell. In words: (§2) In vitro antitumor activity against epithelial cell line. The format is functional, Mus musculus.
For assay [13], the system named is P388. In words: In vivo antitumor activity as increase in life span in mice with P388 10E6 tumor cell implanted intraperitoneally. The format is functional, Mus musculus.
Assay [14] concerns Ehrlich. Briefly: In vitro antitumor activity against Erlich cell line. The format is functional, Mus musculus.
In assay [15] the test system is L1210. Described as §1. The format is functional, cell-based. The settings on record: Mus musculus.
Assay [16] concerns Mus musculus. Briefly: Antitumor activity in mice with L1210 Leukemia and percentage increase in life span was reported for 3 mice x 2 experiments at a dose of 144 mg/kg. The format is functional. In a few lines:
(§3)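 L1210 leukemia-bearing mice dosed on a q2d × 5 schedule. Untreated controls were 5 mice × 12 experiments. Read-outs were MST (days ± SD), % ILS versus control, and body weight at termination (g ± SD).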

Assay [17] concerns Mus musculus. Briefly: Antitumor activity in mice with L1210 Leukemia and […] (MST) in days was reported for 3 mice x 2 experiments at a dose of 144 mg/kg. The format is functional. In a few lines:
as §3

In assay [18] the test system is Mus musculus. In words: Antitumor activity in mice with L1210 Leukemia and weight at termination of the therapy was reported for 3 mice x 2 experiments at a dose of 144 mg/kg. The format is functional.
Assay [19] relates to Epithelial cell line. The description is as §2. The format is functional, Mus musculus.
The test system of assay [20] is Mus musculus. In words: Antitumor activity in mice with L1210 Leukemia and percentage increase in life span was reported for 3 mice x 2 experiments at a dose of 432 mg/Kg. The format is functional. Summed up: as §3
Assay [21] concerns Mus musculus. Briefly: Antitumor activity in mice with L1210 Leukemia and […] (MST) in days was reported for 3 mice x 2 experiments at a dose of 432 mg/Kg. The format is functional. In a few lines:
as §3

The subject of assay [22] is Mus musculus. In words: Antitumor activity in mice with L1210 Leukemia and weight at termination of the therapy was reported for 3 mice x 2 experiments at a dose of 432 mg/Kg. The format is functional.
A short description of assay [23]: In vitro antitumor activity against S180 cells. The format is functional, Mus musculus, CCRF S-180.
Assay [24] concerns L1210. Briefly: In vivo antitumor activity as increase in life span in mice with L1210 10E6 tumor cell implanted intraperitoneally; optimal dose is 768 mg/kg. The format is functional. The settings on record: Mus musculus, L1210, ip, route intraperitoneal.

A word on the Ki: it is a measure of affinity in units of concentration, obtained from inhibition or displacement. Lower therefore signals higher affinity. In general, IC50 refers to the concentration at which inhibition is half-maximal. Low values mean higher potency, high ones lower potency. In turn, `CN(Cc1cnc2nc(N)nc(N)c2n1)c1ccc(C(=O)NC(CNC(=O)NC(CCC(=O)O)C(=O)O)C(=O)O)cc1` (stereo not given) yielded an inhibition constant Ki in assay [1] of 0.00471 nM. In [2], this compound came in with an Efflux Ki of 0.234 min⁻¹. Further, in assay [3], the “Influx Ki” value came to 16400 nM. In assay [4], the IC50 turned out to be 200 nM.

`CN(Cc1cnc2nc(N)nc(N)c2n1)c1ccc(C(=O)NC(CCNC(=O)OC(C)(C)C)C(=O)O)cc1` (stereo not given): the IC50 in assay [4] was found to be 333 nM. This counts as sub-micromolar.

In general, ILS refers to how much longer treated animals lived than controls. Read a low ILS as little gain in survival. For `CN(Cc1cnc2nc(N)nc(N)c2n1)c1ccc(C(=O)N[C@@H](CCC(=O)O)C(=O)O)cc1` [METHOTREXATE], the “Influx Ki” value in [5] was 10100 nM; in [3], 4570 nM; in [6] it was 3700 nM; in assay [11], 11400 nM; in assay [12], 339000 nM. In assay [2], this compound came in with an Efflux Ki of 0.203 min⁻¹. In assay [6], this compound registered an Effllux of 0.23 min⁻¹. The compound further registered an ILS at 12 mg/kg in [7] of 173%. In assay [8], the ILS at 15 mg/kg amounted to 152%. For the same compound, the IC50 in assay [9] and in assay [4] was 3.28 nM in each case. Moreover, in assay [10], the Weight is on record as 19.8 g.

As for `CN(Cc1cnc2nc(N)nc(N)c2n1)c1ccc(C(=O)NC(CCCNC(=O)OC(C)(C)C)C(=O)O)cc1` (stereo not given), it took 97 nM to reach half-maximal inhibition in assay [4] (IC50).

With `CCOC(=O)C(CNC(=O)N(CCCl)N=O)NC(=O)c1ccc(N(C)Cc2cnc3nc(N)nc(N)c3n2)cc1` (stereo not given), the Ki in assay [1] stood at 3.24 nM. In addition, the Efflux Ki in assay [2] is 0.202 min⁻¹. In [3], the “Influx Ki” value is 46900 nM. In assay [13], the ILS is recorded as 113%. In assay [4], the IC50 is 2900 nM.

As to `CCOC(=O)C(CNC(=O)N(C)N=O)NC(=O)c1ccc(N(C)Cc2cnc3nc(N)nc(N)c3n2)cc1` (stereo not given), the Ki in assay [1] stood at 6.35 nM. Besides, in assay [2], the Efflux Ki stood at 0.298 min⁻¹. Also, the “Influx Ki” value in [3] came to 42400 nM. Moreover, in [13], the ILS was determined as 58%. Also, the IC50 in assay [4] came to 3650 nM.

Regarding `CN(Cc1cnc2nc(N)nc(N)c2n1)c1ccc(C(=O)NC(CNC(=O)c2ccc(Cl)cc2)C(=O)O)cc1` (stereo not given), the affinity in [1], expressed as Ki, was 0.00498 nM. In [2], this compound registered an Efflux Ki of 0.255 min⁻¹. Also, in assay [3], the “Influx Ki” value was 7430 nM. In assay [4], the IC50 amounted to 11.9 nM.

In [1], `CNC(=O)NCC(NC(=O)c1ccc(N(C)Cc2cnc3nc(N)nc(N)c3n2)cc1)C(=O)O` (stereo not given) registered a Ki of 14.2 nM. Moreover, the “Influx Ki” value was 13400 nM in assay [14], 16700 nM in assay [6], 19700 nM in assay [11] and over 500000 nM in [19]. Further, in assay [15], the Efflux Ki was determined as 0.27 min⁻¹. Further, in assay [16], the ILS at 144 mg/kg worked out at 12%. The same compound showed an MST in [17] of 7 days. For the same compound, the Weight in [18] is 20 g. In assay [4], this compound registered an IC50 of 34.3 nM.

The compound `CN(Cc1cnc2nc(N)nc(N)c2n1)c1ccc(C(=O)NC(CNC(=O)OC(C)(C)C)C(=O)O)cc1` (stereo not given) yielded a concentration for half-maximal inhibition (IC50) in [4] of 440 nM.

Take `CN(Cc1cnc2nc(N)nc(N)c2n1)c1ccc(C(=O)NC(CCNC(N)=O)C(=O)O)cc1` (stereo not given): in assay [1], the Ki is 0.004 nM. The “Influx Ki” value in assay [14] was 15900 nM; in assay [6] it was 17300 nM; in [23], 24600 nM; in assay [19], over 500000 nM. The compound further returned an Efflux Ki in assay [15] of 0.19 min⁻¹. Besides, the ILS at 432 mg/kg in assay [20] is 33%. In assay [21], the MST is 9.3 days. In [22], this compound yielded a Weight of 21.6 g. For the same compound, in [4], half-maximal inhibition (IC50) was put at 21.8 nM.

With `CN(Cc1cnc2nc(N)nc(N)c2n1)c1ccc(C(=O)NC(CCNC(=O)c2ccc(Cl)cc2)C(=O)O)cc1` (stereo not given), the Ki in [1] worked out at 0.00642 nM. This compound gave an Efflux Ki in assay [2] of 1.21 min⁻¹. Also, in assay [3], the “Influx Ki” value was 4670 nM. In addition, 27.3 nM corresponded to half-maximal inhibition in assay [4] (IC50).

On to `CN(Cc1cnc2nc(N)nc(N)c2n1)c1ccc(C(=O)NC(CN)C(=O)O)cc1` (stereo not given), for which the IC50 in [4] was 1030 nM.

Consider `CN(Cc1cnc2nc(N)nc(N)c2n1)c1ccc(C(=O)NC(CCCN)C(=O)O)cc1` (stereo not given), for which the IC50 in assay [4] was determined as 507 nM.

`CN(Cc1cnc2nc(N)nc(N)c2n1)c1ccc(C(=O)NC(CCN)C(=O)O)cc1` (stereo not given): in [4], the IC50 was found to be 1360 nM.

With `CN(Cc1cnc2nc(N)nc(N)c2n1)c1ccc(C(=O)NC(CNC(N)=O)C(=O)O)cc1` (stereo not given), the Ki in [1] was 35 nM. Further, the “Influx Ki” value in [14] was 12500 nM; in [6], 11600 nM; in assay [11] it was 11600 nM; in [19], over 500000 nM. The compound further registered an Efflux Ki in assay [15] of 0.25 min⁻¹. For the same compound, the ILS at 432 mg/kg in [20] was 129%. In addition, the MST in assay [21] is 16.3 days. The Weight in [22] is on record as 16 g. Besides, inhibition in [4] was half-maximal at 9.4 nM (IC50).

`CN(Cc1cnc2nc(N)nc(N)c2n1)c1ccc(C(=O)NC(CCCNC(=O)c2ccc(Cl)cc2)C(=O)O)cc1` (stereo not given) returned a Ki in assay [1] of 0.00531 nM. Moreover, the Efflux Ki in assay [2] came out at 0.437 min⁻¹. The “Influx Ki” value in assay [3] stood at 4320 nM. Also, the ILS at 768 mg/kg in assay [24] was determined as 104%. In addition, it took 1.71 nM to reach half-maximal inhibition in assay [4] (IC50).
